For 24 molecules, inhibition and Activity results are on record in ChEMBL document CHEMBL4732081, “Development of prohibitin ligands against osteoporosis” (Eur J Med Chem, 2021).

Series [1] can be described thus: Inhibition of osteoclastogenesis in human bone marrow derived CD14+ pre-osteoclasts assessed as blocked of osteoclast differentiation in presence of M-CSF and RANKL at 1 uM measured after 11 days by TRAP staining method relative to control. The settings on record: 264 h, time 11 day. Type of series: functional. In a few lines:
(§1)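 Human CD14+ cells came from donor PBMCs by Ficoll centrifugation (500g, 25 min) and CD14 microbead MACS selection. They were seeded at 45 x 10^4 cells/well in α-MEM, 10% FCS, 25 ng/ml hM-CSF. From day 3, medium with 25 ng/ml hM-CSF and 100 ng/ml hRANKL ± compound was changed twice weekly; about 11 days. TRAP-stained multinucleated cells were counted, as % vs RANKL positive control. Monocyte lots differed between series.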

A short description of series [2]: Inhibition of osteoclastogenesis in human bone marrow derived CD14+ pre-osteoclasts assessed as blocked of osteoclast differentiation in presence of M-CSF and RANKL at 5 uM measured after 11 days by TRAP staining method relative to control. Type of series: functional. The settings on record: 264 h, time 11 day. In a few lines: as §1
A short description of series [3]: Inhibition of osteoclastogenesis in human […] CD14+ pre-osteoclasts assessed as blocked of osteoclast differentiation in presence of M-CSF and RANKL at 10 uM measured after 11 days by TRAP staining method relative to control. The class given is functional. The settings on record: 264 h, time 11 day. In a few lines:
as §1

Series [4] in a line: Cytotoxicity against human bone marrow derived CD14+ pre-osteoclasts upto 10 uM. The class given is tissue-based. The settings on record: osteoclast.
Series [5] concerns Monocyte. In words: Effect on p38 expression in human M-CSF treated human bone marrow derived CD14+ monocytes at 10 uM preincubated for 4 hrs followed by IL-6 stimulation and measured after 15 mins by Western blot assay. Type of series: functional, tissue-based. The settings on record: time 4.25 hrs. In a few lines:
(§2)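 Human CD14+ monocytes were cultured 3 days with 25 ng/ml M-CSF. They were then treated with vehicle or 10 µM compound for 4 h without FBS and M-CSF, and stimulated with IL-6 (25 ng/mL) for 15 min. Equal-protein lysates were run on SDS-PAGE and transferred to PVDF. Blots were probed overnight at 4°C with primary antibodies, with fluorescent secondary detection.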

Series [6] addresses Signal transducer and activator of transcription 3 (Homo sapiens) (UniProt P40763). In words: Inhibition of STAT3 phosphorylation at Ser-727 in human M-CSF treated human bone marrow derived CD14+ monocytes at 10 uM preincubated for 4 hrs followed by IL-6 stimulation and measured after 15 mins by Western blot assay. The settings on record: Monocyte, time 4.25 hrs. In a few lines: as §2

The subject of series [7] is Monocyte. Briefly: Inhibition of osteoclastogenesis in human bone marrow derived CD14+ monocytes assessed as decrease in RANKL-induced TRAP mRNA expression at 1 to 10 uM measured after 4 days by qRT-PCR method. Type of series: functional. The settings on record: dose 1-10 µM, time 4.0 day. In a few lines: (§3)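 CD14+ cells were seeded and, from day 3, treated with 25 ng/ml hM-CSF and 100 ng/ml hRANKL ± compound for 4 days. Target mRNA was measured by qRT-PCR, normalized to GAPDH, with comparative Ct quantification. Each assay was performed in triplicate.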
In general terms: In qPCR the cycle at which signal appears reflects the starting amount.

Series [8] relates to Monocyte. In words: Inhibition of osteoclastogenesis in human bone marrow derived CD14+ monocytes assessed as decrease in RANKL-induced Cathepsin K mRNA expression at 1 to 10 uM measured after 4 days by qRT-PCR method. The settings on record: dose 1-10 µM, time 4.0 day. Type of series: functional. In a few lines: as §3
Series [9] deals with MAP kinase p38 (Homo sapiens) (UniProt O15264+Q15759+Q16539+P53778). In words: Effect on p38 phosphorylation in human M-CSF treated human bone marrow derived CD14+ monocytes at 10 uM preincubated for 4 hrs followed by IL-6 stimulation and measured after 15 mins by Western blot assay. The settings on record: Monocyte, time 4.25 hrs. In a few lines: as §2
(In general: A western blot detects proteins with antibodies after separation by electrophoresis.)

For series [10], the system named is Monocyte. In words: Effect on ERK expression in human M-CSF treated human bone marrow derived CD14+ monocytes at 10 uM preincubated for 4 hrs followed by IL-6 stimulation and measured after 15 mins by Western blot assay. Type of series: functional. The settings on record: time 4.25 hrs. In a few lines:
as §2

The test system of series [11] is Monocyte. Briefly: Inhibition of osteoclastogenesis in human bone marrow derived CD14+ monocytes assessed as decrease in RANKL-induced NFATc1 mRNA expression at 1 to 10 uM measured after 4 days by qRT-PCR method. Type of series: functional. The settings on record: dose 1-10 µM, time 4.0 day. In a few lines:
as §3

The test system of series [12] is Monocyte. In words: Effect on ERK phosphorylation in human M-CSF treated human bone marrow derived CD14+ monocytes at 10 uM preincubated for 4 hrs followed by IL-6 stimulation and measured after 15 mins by Western blot assay. The settings on record: time 4.25 hrs. In a few lines: as §2

SMILES strings stand for the structures. Calls of active or inactive are those of the source. No cut-off for these calls is given here.

Chain of Signal transducer and activator of transcription 3 (Homo sapiens) (P40763 whole entry): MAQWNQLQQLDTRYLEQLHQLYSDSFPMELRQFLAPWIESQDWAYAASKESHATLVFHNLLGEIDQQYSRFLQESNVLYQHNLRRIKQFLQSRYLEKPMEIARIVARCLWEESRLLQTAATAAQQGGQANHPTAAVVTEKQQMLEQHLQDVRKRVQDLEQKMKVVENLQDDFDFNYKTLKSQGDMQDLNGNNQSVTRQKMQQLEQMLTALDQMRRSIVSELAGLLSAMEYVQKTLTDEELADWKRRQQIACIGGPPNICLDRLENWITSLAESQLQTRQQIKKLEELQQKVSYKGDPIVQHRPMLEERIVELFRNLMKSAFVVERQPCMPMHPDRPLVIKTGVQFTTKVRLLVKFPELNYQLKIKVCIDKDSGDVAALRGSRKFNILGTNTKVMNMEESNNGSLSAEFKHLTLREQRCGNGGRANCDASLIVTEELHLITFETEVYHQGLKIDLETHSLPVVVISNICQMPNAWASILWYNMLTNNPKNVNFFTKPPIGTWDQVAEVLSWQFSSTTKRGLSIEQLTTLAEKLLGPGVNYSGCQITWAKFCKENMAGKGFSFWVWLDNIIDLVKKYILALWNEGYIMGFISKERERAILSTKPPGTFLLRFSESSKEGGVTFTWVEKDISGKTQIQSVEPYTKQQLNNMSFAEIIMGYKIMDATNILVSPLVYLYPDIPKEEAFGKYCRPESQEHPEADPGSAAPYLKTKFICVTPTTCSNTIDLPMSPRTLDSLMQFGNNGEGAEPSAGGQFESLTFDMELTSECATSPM

For `COc1ccc(S(=O)(=O)/N=C(\CC2CCCCC2)N(C(C)C)C2CCSCC2)cc1`, the inhibition at 1 µM in [1] is -10%. Moreover, in [2], the inhibition at 5 µM was 53%. Further, the inhibition at 10 µM in [3] is 93%.

As to `COc1ccc(S(=O)(=O)/N=C(\CC2CCCCC2)N(C(C)C)C2CCCCCCC2)cc1`, the inhibition at 1 µM in series [1] came out at 5%. Besides, the inhibition at 5 µM in series [2] is 88%. In series [3], the inhibition at 10 µM turned out to be 100%. Besides, the Activity entry in [4] is reported as “Toxic”.

With `C[C@@H]1CCC[C@H](C)N1/C(CC1CCCCC1)=N/S(=O)(=O)C[C@@]12CCC(CC1=O)C2(C)C`, the inhibition at 1 µM in [1] was -1.5%. Besides, in series [3], the inhibition at 10 µM came to 57.5%.

Take `Cc1ccc(S(=O)(=O)/N=C(\CC2CCCCC2)N2[C@H](C)CCC[C@@H]2C)cc1`: the outcome in series [5], in series [9], in series [10] and in [12] was inactive. The inhibition at 1 µM in series [1] is 35%. Also, in series [2], the inhibition at 5 µM is 72%. Also, the inhibition entry in series [6], in series [7], in series [8] and in series [11] was “Active” each time. The inhibition at 10 µM in series [3] was 97.9%.

Regarding `C[C@@H]1CCC[C@H](C)N1/C(CC1CCCCC1)=N/S(=O)(=O)N(C)C`, the inhibition at 1 µM in series [1] stood at 11.8%. The inhibition at 10 µM in series [3] was determined as 68.4%.

On to `C[C@@H]1CCC[C@H](C)N1/C(CC1CCCCC1)=N/S(=O)(=O)c1ccccc1`, for which, in [1], the inhibition at 1 µM worked out at 3.3%. Also, the inhibition at 10 µM in [3] turned out to be 97.9%.

`Cc1ccc(S(=O)(=O)/N=C(\CC2CCCC2)N2[C@H](C)CCC[C@@H]2C)cc1`: the inhibition at 1 µM in series [1] was found to be 32.7%. The inhibition at 10 µM in [3] was 91.5%.

Take `COc1ccc(S(=O)(=O)/N=C(\CC2CCCCC2)N(C(C)C)C2CCOCC2)cc1`: the inhibition at 1 µM in series [1] was -14%. Besides, the inhibition at 5 µM in [2] was 28%. Besides, the inhibition at 10 µM in series [3] was found to be 39%.

Consider `Cc1ccc(S(=O)(=O)/N=C2\CCCCN2C(C)C)cc1`, for which the inhibition at 1 µM in series [1] was found to be 27.9%. In addition, in [3], the inhibition at 10 µM is 6.1%.

Take `COc1ccc(S(=O)(=O)/N=C(\CC2CCCCC2)N2CCCCCC2)cc1`: the inhibition at 1 µM in series [1] was -30%. Further, the inhibition at 5 µM in series [2] was determined as 49%. The inhibition at 10 µM in [3] came to 88%.

Regarding `Cc1ccc(S(=O)(=O)/N=C2\CCCCCN2C(C)C)cc1`, the inhibition at 1 µM in series [1] worked out at 27.1%. In series [3], the inhibition at 10 µM is 39.3%.

Turning to `Cc1ccc(S(=O)(=O)/N=C(\CC2CCCCC2)N2CCCC3CCCCC32)cc1` (centres undefined), in [1], the inhibition at 1 µM was 33.1%. The inhibition at 10 µM in series [3] is 78.9%.

`COc1ccc(S(=O)(=O)/N=C(\CC2CCCCC2)N(C(C)C)C2CCCCCC2)cc1`: the inhibition at 1 µM in series [1] was -6%. For the same molecule, the inhibition at 5 µM in series [2] was determined as 74%. The inhibition at 10 µM in series [3] was determined as 99%.

Take `CCCCC1CCCCN(C(C)C)/C1=N/S(=O)(=O)c1ccc(C)cc1` (centres undefined): the inhibition at 1 µM in series [1] is 12.1%. The inhibition at 10 µM in series [3] is 90.1%.

For `COc1ccc(S(=O)(=O)/N=C(\CC2CCCCC2)N2[C@H](C)CCC[C@@H]2C)cc1`, in series [2], the inhibition at 5 µM came out at 62%. Further, the inhibition at 10 µM in series [3] is 98%.

`CCCCC/C(=N\S(=O)(=O)c1ccc(C)cc1)N1[C@H](C)CCC[C@@H]1C`: in series [1], the inhibition at 1 µM was 20.9%. For the same molecule, in series [3], the inhibition at 10 µM was 99.8%.

As for `C[C@@H]1CCC[C@H](C)N1/C(CC1CCCCC1)=N/S(=O)(=O)c1ccccn1`, in [1], the inhibition at 1 µM is -20.2%. Moreover, the inhibition at 10 µM in [3] was 44.9%.

Take `C[C@@H]1CCC[C@H](C)N1/C(CC1CCCCC1)=N/S(=O)(=O)C(F)(F)F`: the inhibition at 1 µM in series [1] was -1.1%. In addition, the inhibition at 10 µM in series [3] was 96.1%.

As to `Cc1ccc(S(=O)(=O)/N=C(\C=C2CCCCC2)N2[C@H](C)CCC[C@@H]2C)cc1`, in series [1], the inhibition at 1 µM was 25.5%. The inhibition at 10 µM in series [3] turned out to be 23.3%.

As for `CCCCC1CCCN(C(C)C)/C1=N/S(=O)(=O)c1ccc(C)cc1` (centres undefined), the inhibition at 1 µM in series [1] worked out at 31.9%. For the same molecule, the inhibition at 10 µM in series [3] is 80.6%.

With `COc1ccc(S(=O)(=O)/N=C(\CC2CCCCC2)N(C(C)C)C2CCCC2)cc1`, the inhibition at 1 µM in [1] is -86%. The inhibition at 5 µM in series [2] came to 26%. In addition, the inhibition at 10 µM in series [3] turned out to be 99%.

As to `Cc1ccc(S(=O)(=O)/N=C(\C2CCCCC2)N2[C@H](C)CCC[C@@H]2C)cc1`, the inhibition at 1 µM in series [1] stood at 22.8%. For the same molecule, the inhibition at 10 µM in series [3] was 24.1%.

As for `C[C@@H]1CCC[C@H](C)N1/C(CC1CCCCC1)=N/S(=O)(=O)c1cccnc1`, the inhibition at 1 µM in series [1] was -23.6%. Also, the inhibition at 10 µM in series [3] worked out at 56.1%.

In the case of `CC(C)S(=O)(=O)/N=C(\CC1CCCCC1)N1[C@H](C)CCC[C@@H]1C`, in [1], the inhibition at 1 µM worked out at 1.6%. The inhibition at 10 µM in series [3] was found to be 12.6%.

A word on the inhibition: it is the relative decrease from the control value, in per cent.
